Screens deposited in PubChem by several laboratories.
ARFGAP1 inhibitor: inhibitors of rat ARFGAP1; Q62848; Arfgap1-stimulated ARF1 GTP hydrolysis, GDP FP detection; inhibition, % at 16.5 µM; 360,000 compounds, 0.26% hits;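 active = inhibition above a per-plate limit, mean inhibition of low control wells plus 3 SD, cut at about 25% in these data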;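 note: 0% = DMSO wells with enzyme and 100% = wells lacking Arfgap1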
Target sequence (Q62848 1-136 limits assumed): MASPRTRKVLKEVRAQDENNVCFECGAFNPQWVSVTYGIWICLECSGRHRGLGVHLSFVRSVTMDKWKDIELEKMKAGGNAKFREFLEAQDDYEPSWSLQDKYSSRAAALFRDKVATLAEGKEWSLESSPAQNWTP
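Assay system: Rat Arfgap1 GAP domain (His6, aa 1-136), purified enzyme | Buffer or medium: HEPES 25 mM pH 7.5, NaCl 150 mM, MgCl2, DTT | Schedule: GTP hydrolysis reaction 2 h at 25 °C | Signal: FP of antibody-bound GDP Alexa 633 tracer, ex 620/em 688 nm | Measure: Percent inhibition of Arfgap1-stimulated GTP hydrolysis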
proCasp7 act: counter-screen for procaspase-3 activators: activators of human procaspase-7; P55210; recombinant procaspase-7, Ac-DEVD-pNA absorbance 405 nm; D23A/D198A/D206A triple mutant, cannot self-cleave; scale: DMSO 0, 5 µM enzyme 100; activation, % at 8.5 µM; 330,000 compounds, 0.093% hits; AID 463210;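 active = percent activation above the screen-wide mean plus 3 SD, cut at about 25% in these data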
Target sequence (P55210 whole entry D23A/D198A/D206A): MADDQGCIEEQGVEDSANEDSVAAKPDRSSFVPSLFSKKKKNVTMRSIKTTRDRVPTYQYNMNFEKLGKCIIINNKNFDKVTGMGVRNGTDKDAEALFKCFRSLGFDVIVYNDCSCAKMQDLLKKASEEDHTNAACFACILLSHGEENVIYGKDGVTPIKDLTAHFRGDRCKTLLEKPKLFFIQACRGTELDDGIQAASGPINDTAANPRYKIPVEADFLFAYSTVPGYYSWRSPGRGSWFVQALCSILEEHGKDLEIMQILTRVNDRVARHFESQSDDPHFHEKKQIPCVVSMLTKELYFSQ
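Assay system: Uncleavable procaspase-7 mutant enzyme | Input: 2 µM procaspase-7 mutant as dispensed | Timing: 1 h compound preincubation, 2 h substrate cleavage, 25 °C | Repeats: One well per compound | Control set: DMSO wells as 0%, DMSO with 5 µM added PC-7 as 100% | Technique: Epi-absorbance of released pNA at 405 nm, two timepoints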
LANA-H2B inh: blocks KSHV LANA binding to histone H2A/H2B; 320,000 compounds, 0.6% hits; cell-free LANA-H2A/H2B peptide, fluorescence polarization; inhibition, % (test concentration not listed); AID 2629; Q9QR71; in the data active = inhibition mostly above about 10%, no sharp cut-off; inactive = mostly below about 6.7%
ASAP1 inh: blocks human ASAP1-stimulated Arf1 GTP hydrolysis | Q9ULH1 | GDP FP detection | inhibition, % at 16.5 µM | 360,000 compounds, 0.19% hits | AID 624377; in the data active = inhibition above about 25%;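 note: 0% = vehicle with enzyme and substrate and 100% = no enzyme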
proCasp3 act: activates human procaspase-3. P42574. recombinant procaspase-3 D3A, Ac-DEVD-pNA absorbance 405 nm. activation, % at 8.5 µM. 330,000 compounds, 0.11% hits. AID 463141;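 active = activation above the mean of all tested compounds plus 3 SD, cut at about 21% in these data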;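 note: 0% = DMSO alone and 100% = DMSO wells spiked with extra 5 µM PC-3 D3A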
Target sequence (P42574 whole entry D9A/D28A/D175A): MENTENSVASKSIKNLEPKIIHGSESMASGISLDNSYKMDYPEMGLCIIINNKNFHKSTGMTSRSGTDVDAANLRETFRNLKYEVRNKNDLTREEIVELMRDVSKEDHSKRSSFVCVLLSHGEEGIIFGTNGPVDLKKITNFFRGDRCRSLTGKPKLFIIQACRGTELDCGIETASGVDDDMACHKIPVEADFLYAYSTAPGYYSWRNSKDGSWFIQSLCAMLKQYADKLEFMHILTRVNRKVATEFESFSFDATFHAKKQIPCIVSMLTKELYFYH
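Assay system: Autoprocessing-dead procaspase-3 D3A mutant enzyme; also added: Ac-DEVD-pNA; doses: one concentration, 8.5 µM nominal, 0.8% DMSO; times: 1 h compound preincubation, 2 h substrate hydrolysis at 25 °C; technique: 405 nm absorbance of p-nitroaniline, reads at 0 and 120 min; measure: % activation between DMSO and enzyme-spiked controls; repeats: single replicate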
CR mimetic SO: caloric restriction mimetics inhibiting age-related superoxide in yeast; S. cerevisiae aged cells, superoxide DHE fluorescence; stronger effect = lower value; superoxide response (% of plate mean), % at 10 µM; 330,000 compounds, 0.18% hits; AID 2690;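 active = superoxide response under a set limit, about three screen SD below normal, cut at about 65% in these data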;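 note: yeast aged for seven days with compound at 30 °C before DHE staining; 100% = average MFI of all compound-treated wells on the plate with controls excluded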
ARFGAP1 confirm: confirmation of rat ARFGAP1 inhibitors; ARFGAP1-stimulated ARF1 GTP hydrolysis, GDP tracer FP; 890 compounds, 30% hits; inhibition, % at 16.5 µM; shares compounds with ARFGAP1 inhibitor;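 active = average inhibition over triplicates above the hit cutoff set in the earlier primary screen, cut at about 25% in these data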;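 note: 0% = Arfgap1 plus ARF1-GTP with DMSO and 100% = wells lacking Arfgap1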
Starred values were filed as active, the others as inactive; / = not tested or not shown; ! = not active in a repeat. In the library only some 1.2% were active in any assay of this set; here they are far more common.

SMILES | ARFGAP1 inhibitor | proCasp7 act | LANA-H2B inh | ASAP1 inh | proCasp3 act | CR mimetic SO | ARFGAP1 confirm
C[n+]1c2cc(N)ccc2cc2ccc(N)cc21 | 25*! | / | / | 20 | / | / | 3
COc1cccc(CN2CCNC(=O)C2CC(=O)NCCCn2ccnc2)c1 (stereo not drawn) | -3 | 8 | -5 | -12 | -2 | 104 | /
COCCN(C(=O)c1ccc(N(C)S(=O)(=O)c2ccc(C)cc2)cc1)c1c(N)n(CC(C)C)c(=O)[nH]c1=O | 13 | / | / | 3 | / | / | /
O=C1c2ccccc2C(=O)c2c1cccc2-n1nnc2ccccc21 | -12 | 8 | 8 | -13 | 1 | 150 | /
C[C@H](CO)N1C[C@H](C)[C@@H](CN(C)C(=O)Nc2ccc(C(F)(F)F)cc2)Oc2ccc(NC(=O)Nc3ccccc3)cc2C1=O | 30* | 1 | 143* | 15 | 4 | 93 | 12
Cc1c(C(=O)OCCOc2ccccc2)[nH]c2c1C(=O)CCC2 | -2 | 10 | 1 | 18 | 0 | 108 | /
O=C(CN(c1ccc(F)cc1)S(=O)(=O)c1ccc2c(c1)OCCO2)Nc1ccc2c(c1)OCO2 | 27* | 2 | 2 | 14 | 1 | 77 | 3
C/C(=N/NC(=O)c1cccs1)c1ccc(NC(=O)COc2ccc(Cl)cc2Cl)cc1 | 38* | -4 | 0 | 9 | -5 | 105 | 53*
Cc1sc(NC(=O)CSc2nnc(COc3ccccc3)n2C)c(C#N)c1C | 25* | 7 | 1 | 5 | 0 | 110 | 11
O=c1oc2ccccc2cc1-c1nc(-c2cccs2)cs1 | 16 | -16 | 0 | 1 | 12 | 91 | /
COc1ccc(N/N=C(\C#N)C(=N)N2CCCCC2)cc1 | 9 | -8 | -1 | -8 | 4 | 105 | /
CCOc1ccc(C(=O)N(CN2CCCC2=O)c2cccc(Cl)c2)cc1 | 38* | 8 | -1 | -7 | 8 | 95 | -1
CC1CCCCN1CC(O)COCCC12CC3CC(CC(C3)C1)C2 (stereo not drawn) | 25* | 1 | -3 | 7 | 3 | 113 | -8
COc1ccc(N/N=C(/C#N)S(=O)(=O)c2nsc(C)c2C#N)cc1 | 28* | 7 | 1 | -7 | 1 | 95 | 1
CCc1nc2ccc(C(=O)NCc3ccccc3OC)cn2c1N(CC)CCN(C)C | -10 | / | / | 15 | / | / | /
CCCS(=O)(=O)c1c(S(=O)(=O)CCC)c2cnccn2c1C(=O)c1ccc(OC)cc1 | 2 | -2 | 5 | -8 | -8 | 90 | /
CCN(CC)c1ccc(C(=O)OCC(=O)NCC2CCCO2)cc1 (stereo not drawn) | 2 | 7 | -1 | 10 | 5 | 103 | /
Cn1c(=O)c2c(nc(SCc3cccnc3)n2Cc2ccccc2)n(C)c1=O | 26* | 2 | 3 | -10 | 9 | 113 | 6
Cc1cccnc1Nc1nc(-c2ccc(O)cc2O)cs1 | 34* | -8 | 1 | 21 | -17 | 113 | 18
O=C1CC(c2ccco2)CC(O)=C1C=Nc1cc(Cl)cc(Cl)c1 (stereo not drawn) | 13 | 3 | 0 | -1 | -4 | 113 | /
COc1cc(CN2CCNC(=O)C2CC(=O)N(C)CCN2CCOCC2)cc(OC)c1 (stereo not drawn) | 28* | / | / | 10 | / | / | -7
OC1CCN(c2c3c(nc4cc(-c5ccc(F)cc5)nn24)CCC3)CC1 | -3 | 18 | 2 | -11 | 0 | 103 | /
CN(CCO)C1=NS(=O)(=O)c2cc([N+](=O)[O-])ccc21 | 30* | 6 | 2 | 4 | 0 | 111 | -2
O=C(COC(=O)CNS(=O)(=O)c1ccc2ccccc2c1)Nc1ccccc1Sc1ccccc1 | 30* | -6 | 1 | 8 | -1 | 105 | 7
O=P(OC1CCS(=O)(=O)C1)(c1ccccc1)c1ccccc1 (stereo not drawn) | 27* | -4 | -4 | 3 | 10 | 102 | -1
SMILES | ARFGAP1 inhibitor | proCasp7 act | LANA-H2B inh | ASAP1 inh | proCasp3 act | CR mimetic SO | ARFGAP1 confirm
Cc1ccc(C)c(NC(=O)CSc2nnc(-c3ccncc3)o2)c1 | 5 | -7 | 6 | -5 | -7 | 117 | /
Cc1nc(NCc2ccc(S(N)(=O)=O)cc2)c2c(C)c(C)sc2n1 | 44* | 5 | 1 | 22 | 2 | 103 | 32*
CCOC(=O)Cc1nc(-c2cccc(C(F)(F)F)c2)no1 | 27* | 8 | 2 | 2 | -1 | 107 | 5
FC(F)Oc1ccc(NC(=S)NC23CC4CC(CC(C4)C2)C3)cc1 | 25* | 0 | 3 | -4 | -7 | 89 | 8
Cc1ccc(Nc2nc3ccccc3c(=O)[nH]2)cc1C | 1 | 1 | -6 | -2 | -4 | 79 | /
COc1ccc(NC(=O)CN2CCN(c3ccc(F)cc3)CC2)cc1Cl | -11 | 8 | 4 | 4 | 0 | 115 | /
CCOc1ccc(/C=N/NC(=O)c2cc3c(OC)cc(OC)cc3[nH]2)cc1OC | 26* | 3 | 4 | 18 | 8 | 105 | 47*
COc1ccc(/C=C(/NC(=O)c2ccccc2)C(=O)NCc2ccncc2)cc1 | 7 | -8 | -2 | 11 | 0 | 89 | /
COC(=O)C1=C(C)N(Cc2ccccc2C(F)(F)F)C(=NCc2ccc(OC)cc2)NC1c1ccc(F)cc1 (stereo not drawn) | 8 | / | / | 3 | / | / | /
C[C@@H]1CN([C@H](C)CO)S(=O)(=O)c2ccc(Br)cc2O[C@H]1CN(C)C(=O)Nc1ccccc1 | 2 | / | / | -10 | / | / | /
COc1ccc(S(=O)(=O)N2CCCCCC2)cc1N(C)S(=O)(=O)c1ccccc1 | 26* | -3 | 1 | 10 | -6 | 100 | 1
CCc1nc2c(OCc3ccc(Cl)cc3)cccn2c1N(C)C(=O)c1ccco1 | 5 | / | / | 12 | / | / | /
CC(=O)OCC(=O)N1CCN(C(=O)C(=O)c2cccc(C(F)(F)F)c2)CC1 | 12 | / | / | 0 | / | / | /
O=C(Nc1ccc(-c2cn3ccccc3n2)cc1)c1cccs1 | 25* | 2 | -2 | -2 | 3 | 91 | 86*
Cc1ccc(OCC(O)CN2C(=O)NC(C)(C)C2=O)cc1 (stereo not drawn) | 35* | 0 | -3 | 0 | 14 | 93 | -1
CCCCN(CC)CCNC(=O)c1cc2c(=O)[nH]c3ccc(C)cc3c2s1 | 29* | 2 | 2 | 1 | -13 | 106 | -4
CC(Sc1cccc[n+]1[O-])C(=O)Nc1ccc(Oc2ccccc2)cc1 (stereo not drawn) | 4 | -4 | -5 | 4 | -4 | 78 | /
C[C@@H]1C=CCCO[C@]12C(=O)N(CC1CC1)c1ccccc12 | -4 | / | / | 9 | / | / | /
